Source: ChEMBL document CHEMBL1126554, “Synthesis of novel modified dipeptide inhibitors of human collagenase: beta-mercapto carboxylic acid derivatives” (J Med Chem, 1993)

Columns and labels:
Interstitial collagenase [1] = target: T1, Interstitial collagenase (Homo sapiens, UniProt P03956); experiment: Inhibition of radiolabeled rat skin type I collagen degradation by purified human lung fibroblast collagenase.
T1 sequence (P03956 whole entry): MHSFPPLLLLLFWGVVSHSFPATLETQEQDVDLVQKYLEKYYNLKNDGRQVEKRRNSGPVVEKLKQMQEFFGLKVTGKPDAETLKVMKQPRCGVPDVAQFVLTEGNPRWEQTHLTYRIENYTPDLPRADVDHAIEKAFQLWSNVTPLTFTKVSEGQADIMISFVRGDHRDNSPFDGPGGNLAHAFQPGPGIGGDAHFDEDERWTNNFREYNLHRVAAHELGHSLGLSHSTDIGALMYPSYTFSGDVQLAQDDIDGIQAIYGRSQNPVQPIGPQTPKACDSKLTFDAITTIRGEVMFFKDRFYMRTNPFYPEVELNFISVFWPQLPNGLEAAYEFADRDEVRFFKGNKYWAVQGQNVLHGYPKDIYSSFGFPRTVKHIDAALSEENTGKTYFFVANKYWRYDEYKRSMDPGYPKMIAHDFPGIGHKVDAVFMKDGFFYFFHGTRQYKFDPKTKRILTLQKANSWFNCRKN
In short: (§1)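 Trypsin-activated, semipurified enzyme from WI-38 lung fibroblast culture supernatants. 3H- or 14C-acetylated collagen (100 μg/tube) added at 4 °C, then 37 °C for 1000 min. Spun 12 000 rpm, 15 min, 4 °C. Supernatant peptides counted by scintillation. Enzyme set for 70% degradation.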

Interstitial collagenase [2] = target: T1, Interstitial collagenase; experiment: Inhibition of rat skin type I collagen degradation by purified human lung fibroblast collagenase without beta-mercaptoethanol
In short: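 β-Mercaptoethanol omitted. Enzyme was trypsin-activated, semipurified collagenase from WI-38 fibroblast culture supernatants. Compounds sonicated into MeOH, serially diluted. Collagen 3H- or 14C-acetylated, 100 μg/tube, added to tubes cooled to 4 °C. Incubated 37 °C for 1000 min, centrifuged 12 000 rpm for 15 min at 4 °C. Soluble supernatant peptides counted by liquid scintillation.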

Interstitial collagenase [3] = target: T1, Interstitial collagenase; experiment: Inhibition of rat skin type I collagen degradation by purified human lung fibroblast collagenase
In short: as §1, with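 “supernatants. Compounds sonicated into MeOH and serially diluted; some runs had β-mercaptoethanol at 9.6×10^-5 M final.” for “supernatants.”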

SMILES | IC50 (Interstitial collagenase [1]) | IC50 (Interstitial collagenase [2]) | IC50 (Interstitial collagenase [3])
CNC(=O)[C@H](Cc1ccc(OC)cc1)NC(=O)[C@H](CC(C)C)[C@@H](S)CC(=O)O | 25 nM |  | 
CNC(=O)[C@H](Cc1ccc(OC)cc1)NC(=O)[C@H](CC(C)C)[C@@H](S)CC(=O)N1CCN(C)CC1 | 120 nM |  | 
CNC(=O)[C@H](Cc1c[nH]c2ccccc12)NC(=O)[C@H](CC(C)C)[C@@H](S)CC(=O)OC |  | 21 nM | 2.5 nM
CNC(=O)[C@H](Cc1ccc(OC)cc1)NC(=O)[C@H](CC(C)C)[C@@H](S)CC(N)=O | 23 nM |  | 
CNC(=O)[C@H](Cc1ccc(OC)cc1)NC(=O)[C@H](CC(C)C)[C@@H](S)CC(=O)NCC(=O)OC(C)(C)C | 280 nM |  | 
CNC(=O)[C@H](Cc1c[nH]c2ccccc12)NC(=O)[C@@H](CC(C)C)[C@H](S)CC(=O)OC |  |  | 12 nM
CNC(=O)[C@H](Cc1ccc(OC)cc1)NC(=O)[C@H](CC(C)C)[C@@H](S)CC(=O)NCC(=O)O | 27 nM |  | 
CNC(=O)[C@H](Cc1ccc(OC)cc1)NC(=O)[C@H](CC(C)C)[C@H](CC(=O)OC)SC(C)=O | 44 nM |  | 
CNC(=O)[C@H](Cc1ccc(OC)cc1)NC(=O)[C@H](CC(C)C)[C@@H](S)CC(=O)NC(CC(C)C)C(=O)OC(C)(C)C (some centres undefined) | 980 nM |  | 
CNC(=O)[C@H](Cc1ccc(OC)cc1)NC(=O)[C@H](CC(C)C)[C@@H](S)CC(=O)NCC(N)=O | 32 nM |  | 
CNC(=O)[C@H](Cc1ccccc1)NC(=O)[C@H](CC(C)C)[C@@H](S)CC(=O)OC | 2 nM |  | 
CNC(=O)[C@H](Cc1ccc(OC)cc1)NC(=O)[C@H](CC(C)C)[C@@H](S)CC(=O)NC(CC(C)C)C(=O)O (some centres undefined) | 830 nM |  | 
CNC(=O)C[C@H](S)[C@@H](CC(C)C)C(=O)N[C@@H](Cc1ccc(OC)cc1)C(=O)NC | 145 nM |  | 
CNC(=O)[C@H](Cc1ccc(OC)cc1)NC(=O)C(CC(C)C)C(C)S (some centres undefined) |  |  | 17 nM
CNC(=O)[C@H](Cc1c[nH]c2ccccc12)NC(=O)[C@H](CC(C)C)[C@H](CC(=O)OC)SS[C@@H](CC(=O)OC)[C@@H](CC(C)C)C(=O)N[C@@H](Cc1c[nH]c2ccccc12)C(=O)NC |  | 1400 nM | 22 nM
CNC(=O)[C@H](Cc1ccc(OC)cc1)NC(=O)[C@H](CC(C)C)[C@@H](S)CC(=O)OC(C)(C)C | 10 nM |  | 
CNC(=O)[C@H](Cc1c[nH]c2ccccc12)NC(=O)[C@H](CC(C)C)[C@H](CC(=O)OC)SC(C)=O |  |  | 19 nM
CNC(=O)[C@H](Cc1c[nH]c2ccccc12)NC(=O)C(CC(C)C)C(S)CC(=O)OC (stereo in doubt; 56b) |  |  | 810 nM
CNC(=O)[C@H](Cc1c[nH]c2ccccc12)NC(=O)C(CC(C)C)C(S)CC(=O)OC (stereo in doubt; 56c) |  |  | 730 nM
CNC(=O)[C@@H](NC(=O)C(CC(C)C)C(S)CC(=O)OC)C(C)OCc1ccccc1 (stereo in doubt; 57ab) | 3 nM |  | 
CNC(=O)[C@@H](NC(=O)C(CC(C)C)C(S)CC(=O)OC)C(C)OCc1ccccc1 (stereo in doubt; 57cd) | 13 nM |  | 
COC(=O)C[C@H](S)[C@@H](CC(C)C)C(=O)N[C@@H](Cc1ccccc1)C(N)=O (stereo in doubt; 58cd) | 190 nM |  | 
